Activity calls are given as the source filed them. No cut-off for these calls is given here.
Tests used:
[1] = target: D(2) dopamine receptor (Bos taurus) (UniProt P20288); test: Inhibitory activity against dopamine receptor D2 in calf corpus striatum using [3H]-Spiperone as radioligand; type: tissue-based
In short: (§1)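 Displacement of [3H]spiperone binding in calf corpus striatum membranes; some values given as percent displacement at 1000 nM.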

[2] = target: D(2) dopamine receptor (Rattus norvegicus) (UniProt P61169); test: (§2) Inhibitory activity against dopamine receptor D2 in rat corpus striatum using [3H]apomorphine as radioligand; type: tissue-based
Sequence of D(2) dopamine receptor (Rattus norvegicus) (P61169 whole entry): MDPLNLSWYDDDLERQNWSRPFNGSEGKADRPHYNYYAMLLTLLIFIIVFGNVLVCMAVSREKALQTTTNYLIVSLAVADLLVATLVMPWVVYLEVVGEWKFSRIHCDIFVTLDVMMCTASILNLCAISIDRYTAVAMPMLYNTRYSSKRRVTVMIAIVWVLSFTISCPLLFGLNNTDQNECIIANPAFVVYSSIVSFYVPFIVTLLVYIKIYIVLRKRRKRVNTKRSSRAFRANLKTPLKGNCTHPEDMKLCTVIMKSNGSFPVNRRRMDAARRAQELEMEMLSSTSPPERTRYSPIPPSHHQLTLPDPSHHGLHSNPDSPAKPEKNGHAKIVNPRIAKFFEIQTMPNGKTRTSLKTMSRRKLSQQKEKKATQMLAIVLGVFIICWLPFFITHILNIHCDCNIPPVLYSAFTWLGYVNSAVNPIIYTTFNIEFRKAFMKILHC
In short: (§3)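 Displacement of [3H]apomorphine binding in rat corpus striatum membranes; some values given as percent displacement at 1000 nM.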

Rattus norvegicus [3] = test: Inhibition of serum prolactin concentration in rats when 5 mg/Kg was administered intraperitoneally; type: functional
In short: (§4)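 Prolactin in serum of nonreserpinized male rats (Clemens method) after 5 mg/kg ip. Values are mean ± SE for 6-10 rats; significance versus control at P<0.05.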

Rattus norvegicus [4] = test: Reduction of serum prolactin concentration in rats, 5 mg/Kg administered intraperitoneally; type: functional; in short: as §4
D(2) dopamine receptor [5] = target: T1, D(2) dopamine receptor (Bos taurus, UniProt P20288); test: Inhibitory activity against dopamine receptor D2 in calf corpus striatum using [3H]spiperone as radioligand; type: tissue-based; in short: as §1
T1 sequence (P20288 whole entry): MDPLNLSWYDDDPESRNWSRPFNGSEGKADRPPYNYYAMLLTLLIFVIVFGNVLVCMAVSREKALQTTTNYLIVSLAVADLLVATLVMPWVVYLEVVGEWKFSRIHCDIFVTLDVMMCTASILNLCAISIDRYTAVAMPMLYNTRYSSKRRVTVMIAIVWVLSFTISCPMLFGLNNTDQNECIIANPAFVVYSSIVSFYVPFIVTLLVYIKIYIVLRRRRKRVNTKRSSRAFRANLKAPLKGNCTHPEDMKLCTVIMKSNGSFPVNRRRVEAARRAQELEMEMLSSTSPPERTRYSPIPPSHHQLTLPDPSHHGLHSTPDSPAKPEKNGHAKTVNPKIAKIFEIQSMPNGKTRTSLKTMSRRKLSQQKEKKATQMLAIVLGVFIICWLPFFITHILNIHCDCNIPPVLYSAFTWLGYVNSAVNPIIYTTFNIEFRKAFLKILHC

D(2) dopamine receptor [6] = target: T2, D(2) dopamine receptor (Rattus norvegicus, UniProt P61169); test: as §2; type: tissue-based; in short: as §3
T2 sequence (P61169 whole entry): as the sequence (P61169 whole entry) above

Rattus norvegicus [7] = test: Effect on 3,4-Dihydroxyphenylacetic acid concentration in whole rat brain when 10 mg/Kg was administered intraperitoneally; type: functional
In short: (§5)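 Rats dosed 10 mg/kg ip. Whole-brain dopamine, DOPAC and HVA measured by liquid chromatography with electrochemical detection, expressed as nmol/g and as % change from a control group. Mean ± SE, five rats per group; significance at P<0.05.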

Rattus norvegicus [8] = test: Effect on serum corticosterone level […] when 10 mg/Kg was administered intraperitoneally; type: functional
In short: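 Rats dosed 10 mg/kg ip. Serum corticosterone determined spectrofluorometrically (Solem and Brinck-Johnsen method), reported as µg/100 mL versus a vehicle group and as % change from control. Mean ± SE, five rats per group; significance P<0.05.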

Rattus norvegicus [9] = test: Effect on dopamine concentration in whole rat brain when 10 mg/Kg was administered intraperitoneally; type: functional; in short: as §5
Rattus norvegicus [10] = test: (§6) Effect on homovanillic acid concentration in whole rat brain when 10 mg/Kg was administered intraperitoneally; type: functional; in short: as §5
Rattus norvegicus [11] = test: Inhibition of serum prolactin concentration in rats when 5 mg/Kg was administered intraperitoneally; NS means not significant; type: functional, organism-based; in short: as §4
Rattus norvegicus [12] = test: Effect on homovanillic acid concentration in whole rat brain when 10 mg/kg was administered intraperitoneally; type: functional; settings: route intraperitoneal
In short: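 Rats dosed ip at 10 mg/kg. Whole brain was assayed for HVA, with dopamine and DOPAC measured alongside, by liquid chromatography with electrochemical detection. Levels are in nmol/g and expressed as % change from control. Values are mean ± standard error for five rats per group. Significance versus control was taken at P<0.05.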

Rattus norvegicus [13] = test: Effect on serum corticosterone level in whole rat brain when 10 mg/kg was administered intraperitoneally; type: functional; settings: route intraperitoneal
In short: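 Rats dosed ip at 10 mg/kg. Serum corticosterone was determined spectrofluorometrically and reported in µg/100 mL, as % change from vehicle. Values are mean ± standard error for five rats per group. Significance versus control was taken at P<0.05.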

Rattus norvegicus [14] = test: as §6
D(2) dopamine receptor [15] = target: T1, D(2) dopamine receptor; test: (§7) Inhibitory activity against Dopamine receptor D2 in calf corpus striatum using [3H]spiperone as radioligand; type: tissue-based; in short: as §1
D(2) dopamine receptor [16] = target: T2, D(2) dopamine receptor; test: Inhibitory activity against Dopamine receptor D2 in rat corpus striatum using [3H]Apomorphine as radioligand; type: tissue-based; in short: as §3
Rattus norvegicus [17] = test: Inhibition of serum prolactin concentration in rats when 5 mg/kg was administered intraperitoneally; type: functional; settings: ip, route intraperitoneal; in short: as §4
[18] = target: D(2) dopamine receptor (Bos taurus) (UniProt P20288); test: as §7; type: tissue-based; in short: as §1
[19] = target: D(2) dopamine receptor (Rattus norvegicus) (UniProt P61169); test: Inhibitory activity against Dopamine receptor D2 in rat corpus striatum using [3H]apomorphine as radioligand; type: tissue-based; in short: as §3
Rattus norvegicus [20] = test: Dopa accumulation in GBL-treated rats after the administration at a dose of 0.3 mg/Kg; type: functional
In short: (§8)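 Male rats given compound ip; γ-butyrolactone 500 mg/kg ip 10 min later, then decarboxylase inhibitor NSD 1015 100 mg/kg ip 5 min after GBL and 40 min before sacrifice. Striatal dopa accumulation measured by LC with electrochemical detection; Roth autoreceptor paradigm. Values are mean ± SE, five rats per group; one control group received no GBL.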

Rattus norvegicus [21] = test: Dopa accumulation in GBL-treated rats after the administration at a dose of 1.0 mg/Kg; type: functional; in short: as §8
Rattus norvegicus [22] = test: Dopa accumulation in GBL-treated rats after the administration at a dose of 10 mg/Kg; type: functional; in short: as §8
Rattus norvegicus [23] = test: Dopa accumulation in GBL-treated rats after the administration at a dose of 3 mg/Kg; type: functional; in short: as §8
Rattus norvegicus [24] = species on record: Rattus norvegicus; test: Dopa accumulation in GBL-treated rats in the absence of the compound; type: functional; in short: as §8
Rattus norvegicus [25] = test: Effect on dopamine concentration in whole rat brain when 10 mg/Kg 10 mg/kg was administered intraperitoneally; type: functional; settings: route intraperitoneal; in short: as §5

Sequence of D(2) dopamine receptor (Bos taurus) (P20288 whole entry): as the sequence (P20288 whole entry) above

Row | Compound | Inhibition (Rattus norvegicus [3]) [%] | Turnover (Rattus norvegicus [4]) [ng/mL] | IC50 (D(2) dopamine receptor [5]) [µM] | IC50 (D(2) dopamine receptor [6]) [µM] | Turnover (Rattus norvegicus [7]) [nmol/g] | Turnover (Rattus norvegicus [8]) | Turnover (Rattus norvegicus [9]) [nmol/g] | Turnover (Rattus norvegicus [10]) [nmol/g] | other results
1 | CCCN[C@@H]1Cc2c[nH]nc2C[C@H]1CCCO | 46 | 4.4 |  |  |  |  |  |  | Displacement [1]: 10%; Displacement [2]: 45%
2 | CCCCNC1CCc2[nH]ncc2C1 (centres undefined) |  |  | > 10 | > 10 |  |  |  |  | 
3 | CCCN(CCc1cccs1)C1CCc2n[nH]cc2C1 (centres undefined) | 73 | 2.8 | 1.41 | 0.16 | 0.43 | 17.3 µg/100 mL | 4.78 | 0.24 | 
4 | CCCN[C@@H]1Cc2c[nH]nc2C[C@H]1CCCSC |  | 7.8 |  |  |  |  |  |  | Displacement [1]: 10%; Displacement [2]: 45%; inhibition (Rattus norvegicus [11]): inactive
5 | CCCN(CCc1ccccc1)C1CCc2n[nH]cc2C1 (centres undefined) | 87 | 1.4 | 1.06 | 0.14 | 0.4 | 17.5 µg/100 mL | 4.41 | 0.23 | 
6 | c1ccc(CCNC2CCc3n[nH]cc3C2)cc1 (centres undefined) |  | 6 | > 10 |  | 0.51 | 7.7 µg/100 mL | 3.65 | 0.34 | inhibition (Rattus norvegicus [11]): inactive
7 | CCCN1C[C@H](CSC)C[C@@H]2c3cccc4[nH]cc(c34)C[C@H]21 [PERGOLIDE] | 88 | 2 |  |  | 0.53 |  | 6.42 |  | Turnover (Rattus norvegicus [12]): 0.32 nmol/g; Turnover (Rattus norvegicus [13]): 54 µg/100 mL
8 | CCCCNC1CCc2n[nH]cc2C1 (centres undefined) |  | 13.4 |  |  | 0.53 | 5.8 µg/100 mL | 3.9 | 0.36 | inhibition (Rattus norvegicus [11]): inactive
9 | CCCNC1CCc2nc(N)sc2C1 (centres undefined) | 78 | 3.7 | > 1 |  | 0.35 | 54 µg/100 mL | 5.08 |  | Turnover (Rattus norvegicus [14]): 0.15 nmol/g
10 | CCCN[C@@H]1Cc2c[nH]nc2C[C@H]1CCCOC | 44 | 4.6 |  |  |  |  |  |  | Displacement [1]: 12%; Displacement [2]: 50%
11 | CCCN(C)C1CCc2n[nH]cc2C1 (centres undefined) |  | 2 |  |  | 0.43 | 41 µg/100 mL | 5.16 |  | IC50 (D(2) dopamine receptor [15]): 8.33 µM; IC50 (D(2) dopamine receptor [16]): 1.23 µM; inhibition in vivo at 5 mg/kg (Rattus norvegicus [17]): 82%; Turnover (Rattus norvegicus [12]): 0.22 nmol/g
12 | CSCCCNC1CCc2n[nH]cc2C1 (centres undefined) |  | 9.9 | > 10 | 2.03 | 0.49 | 3.8 µg/100 mL | 3.91 | 0.27 | inhibition (Rattus norvegicus [11]): inactive
13 | c1csc(CCNC2CCc3n[nH]cc3C2)c1 (centres undefined) |  | 7.9 | > 10 | 9.16 | 0.49 | 5.5 µg/100 mL | 3.47 | 0.38 | inhibition (Rattus norvegicus [11]): inactive
14 | CCNC1CCc2n[nH]cc2C1 (centres undefined) | 91 | 1.6 | 11.6 | 0.61 | 0.55 | 16.6 µg/100 mL | 6.39 | 0.4 | 
15 | CCCN[C@@H]1Cc2c[nH]nc2C[C@H]1CCC |  | 5.1 |  |  |  |  |  |  | Displacement [18]: 9%; Displacement [19]: 41%
16 | CCCNC1CCc2n[nH]cc2C1 (centres undefined) | 78 | 2.4 | 15.2 | 0.065 | 0.51 | 31.7 µg/100 mL |  | 0.51 | Accumulation (Rattus norvegicus [20]): 25.2 nM/g; Accumulation (Rattus norvegicus [21]): 23.1 nM/g; Accumulation (Rattus norvegicus [22]): 12.1 nM/g; Accumulation (Rattus norvegicus [23]): 16.9 nM/g; Accumulation (Rattus norvegicus [24]): 24.8 nM/g; Turnover (Rattus norvegicus [25]): 4.86 nmol/g
17 | CCCCN(CCC)C1CCc2n[nH]cc2C1 (centres undefined) |  | 1.9 |  |  | 0.39 | 38.6 ng/mL | 4.94 |  | IC50 (D(2) dopamine receptor [15]): 10 µM; IC50 (D(2) dopamine receptor [16]): 0.33 µM; inhibition in vivo at 5 mg/kg (Rattus norvegicus [17]): 83%
18 | CCCN(CCCSC)C1CCc2n[nH]cc2C1 (centres undefined) | 90 | 1.1 | 3.99 | 0.31 | 0.28 | 48 µg/100 mL | 4.92 | 0.16 | 

— ChEMBL document CHEMBL1124655, “Substituted 5-amino-4,5,6,7-tetrahydroindazoles as partial ergoline structures with dopaminergic activity” (J Med Chem, 1989)
